Experimental data: ChEMBL document CHEMBL4251594, “Design and synthesis of sulfonamidophenylethylureas as novel cardiac myosin activator” (Eur J Med Chem, 2018)

Experiments:
Bos taurus = species: Bos taurus; test: Activation of actin-stimulated bovine cardiac myosin S1 fragment ATPase activity in sarcomere at 10 uM after 10 mins by spectrophotometric analysis relative to control
Rattus norvegicus [1] = test: Positive inotropic activity in Sprague-Dawley rat heart assessed as increase in left ventricle fractional shortening at 2 to 16 ug/kg/min infused for 3 mins by echocardiographic analysis; assay type: functional
Method in brief: (§1)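 Seven-week-old male Sprague-Dawley rats; dosing via internal jugular vein central line, infused at 0, 2, 4, 8 and 16 µg/kg/min for 3 minutes from a 40 µg/mL final solution (concentration checked by HPLC against three standards). M-mode echocardiography at baseline and 16 µg/kg/min with a 25 MHz transducer; percent rise in LV fractional shortening and ejection fraction.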

Rattus norvegicus [2] = test: Positive inotropic activity in Sprague-Dawley rat heart assessed as increase in ejection fraction at 2 to 16 ug/kg/min infused for 3 mins by echocardiographic analysis; assay type: functional; method in brief: as §1
Oryctolagus cuniculus = species: Oryctolagus cuniculus; test: Activation of actin-stimulated rabbit skeletal muscle myosin S1 fragment ATPase activity at 100 uM after 10 mins by spectrophotometric analysis relative to control
Gallus gallus = species: Gallus gallus; test: Activation of actin-stimulated chicken gizzard smooth muscle myosin S1 fragment ATPase activity at 100 uM after 10 mins by spectrophotometric analysis relative to control
Cardiac muscle cell [3] = test: Positive inotropic activity in Sprague-Dawley rat ventricular myocytes assessed as change in ventricular cell contractility by measuring cell shortening at 5 uM; assay type: functional
[4] = Aqueous solubility of the compound in water; assay type: physicochemical; conditions: buffer
Cardiac muscle cell [5] = test: Positive inotropic activity in Sprague-Dawley rat ventricular myocytes assessed as change in ventricular cell contractility by measuring cell shortening at 1 uM; assay type: functional

Row | Activity (Bos taurus) [%] | SMILES | also measured
1 | 9.5 | O=C(NCCCc1ccc(F)cc1)NCc1ccccc1 | –
2 | 40.7 | CN(C)S(=O)(=O)c1ccc(CCNC(=O)N2CCC(c3ccccc3)CC2)cc1 | –
3 | 34.5 | CN(C)S(=O)(=O)c1ccc(CNC(=O)NCCCc2ccccc2)cc1 | –
4 | 36.9 | CN(C)S(=O)(=O)c1ccc(C2CCN(C(=O)NCc3ccccc3)CC2)cc1 | –
5 | 55.2 | Nc1ccc(CCNC(=O)NCCCc2ccccc2)cc1 | Activity (Rattus norvegicus [1]): 6.37%; Activity (Rattus norvegicus [2]): 4.16%
6 | 37.3 | O=C(NCCCc1ccccc1)NCCc1ccc(Cl)cc1Cl | –
7 | 40.6 | O=C(NCCCc1ccccc1)NCCc1ccc(C(=O)O)cc1 | –
8 | 85.1 | CN(C)S(=O)(=O)c1ccc(C2CCN(C(=O)NCCCc3ccccc3)CC2)cc1 | –
9 | 29.4 | COc1ccc(S(N)(=O)=O)c(CCNC(=O)NCCCc2ccccc2)c1 | –
10 | 30.5 | COc1ccc(CCCNC(=O)NCc2ccccc2)cc1 | –
11 | 27.6 | CN(C)S(=O)(=O)c1ccc(CNC(=O)N2CCC(c3ccccc3)CC2)cc1 | –
12 | 51.1 | O=C(NCCCc1ccccc1)NCCc1ccccc1 | Activity (Oryctolagus cuniculus): -2.1%; Activity (Gallus gallus): -4.7%; Activity (Rattus norvegicus [1]): 18.9%; Activity (Rattus norvegicus [2]): 12.15%; Activity (Cardiac muscle cell [3]): 20.8%
13 | 36.6 | NS(=O)(=O)c1ccc(CCNC(=O)NCCCCc2ccccc2)cc1 | –
14 | 32.6 | CN(C)S(=O)(=O)c1ccc(C2CCN(C(=O)NCCc3ccccc3)CC2)cc1 | –
15 | 52.3 | CN(CCc1ccc(S(=O)(=O)N(C)C)cc1)C(=O)NCCCc1ccccc1 | Activity (Rattus norvegicus [1]): 38.96%; Activity (Rattus norvegicus [2]): 24.19%
16 | 25.4 | COc1ccc(CNC(=O)NCCCc2ccccc2)cc1 | –
17 | 40.6 | CC(C)N(CCc1ccc(S(=O)(=O)N(C)C)cc1)C(=O)N(C)CCCc1ccccc1 | –
18 | 40 | COc1ccc(CCNC(=O)NCCCc2ccccc2)cc1 | –
19 | 39.6 | NS(=O)(=O)c1ccc(CNC(=O)NCCCc2ccccc2)cc1 | –
20 | 38.4 | COc1ccc(CCCNC(=O)NCCc2ccc(OC)c(OC)c2)cc1 | –
21 | 73.8 | Cc1ccc(CCNC(=O)NCCCc2ccccc2)cc1 | solubility [4]: Insoluble
22 | 53.3 | O=C(NCCCc1ccccc1)NCc1ccccc1 | Activity (Oryctolagus cuniculus): 1.4%; Activity (Gallus gallus): -3.7%; Activity (Rattus norvegicus [1]): 30.04%; Activity (Rattus norvegicus [2]): 18.27%; Activity (Cardiac muscle cell [3]): 25.3%
23 | 31.8 | NS(=O)(=O)c1ccc(NC(=O)NCCCc2ccccc2)cc1 | –
24 | 69 | CN(CCCc1ccccc1)C(=O)N(C)CCc1ccc(S(=O)(=O)N(C)C)cc1 | Activity (Rattus norvegicus [1]): 0.46%; Activity (Rattus norvegicus [2]): 0.27%

Row | Activity (Bos taurus) [%] | SMILES | also measured
25 | 32.5 | COc1ccc(CCNC(=O)NCCCCc2ccccc2)cc1OC | –
26 | 122 | COc1ccc(CCNC(=O)NCCCc2ccccc2)cc1OC | Activity (Oryctolagus cuniculus): -2.4%; Activity (Gallus gallus): 4.3%; Activity (Rattus norvegicus [1]): 23.97%; Activity (Rattus norvegicus [2]): 15.87%; Activity (Cardiac muscle cell [3]): 22.2%
27 | 20.6 | CN(C)S(=O)(=O)c1ccc(CCNC(=O)NCCCc2ccc(F)cc2)cc1 | –
28 | 38.6 | O=C(NCCCc1ccccc1)NCCc1ccc(F)cc1 | –
29 | 58 | COC(=O)N1CCN(Cc2cccc(NC(=O)Nc3ccc(C)nc3)c2F)CC1 [OMECAMTIV MECARBIL] | Activity (Oryctolagus cuniculus): 2.8%; Activity (Gallus gallus): -5.5%; Activity (Rattus norvegicus [1]): 20.32%; Activity (Rattus norvegicus [2]): 13.35%; Activity (Cardiac muscle cell [5]): 33.8%
30 | 33.3 | CC(C)c1ccc(CCNC(=O)NCCCc2ccccc2)cc1 | –
31 | 31 | O=C(NCCCc1ccccc1)NCCc1ccc(Cl)cc1 | –
32 | 20.8 | CN(C)S(=O)(=O)c1ccc(CCCNC(=O)NCc2ccccc2)cc1 | –
33 | 37.9 | NS(=O)(=O)c1ccc(CCNC(=O)NCCCc2ccc(Cl)cc2)cc1 | –
34 | 19.1 | NS(=O)(=O)c1ccc(CCNC(=O)NCCCc2ccc(F)cc2)cc1 | –
35 | 91.6 | CN(C)S(=O)(=O)c1ccc(CCNC(=O)NCCCc2ccccc2)cc1 | Activity (Oryctolagus cuniculus): -3.8%; Activity (Gallus gallus): -1.9%; Activity (Rattus norvegicus [1]): 17.62%; Activity (Rattus norvegicus [2]): 11.55%; Activity (Cardiac muscle cell [3]): 47.9%
36 | 41.9 | NS(=O)(=O)c1ccc(CCNC(=O)NCCCc2ccccc2)cc1 | Activity (Rattus norvegicus [1]): 11.24%; Activity (Rattus norvegicus [2]): 7.23%
37 | 95.1 | COc1ccccc1CCNC(=O)NCCCc1ccccc1 | Activity (Oryctolagus cuniculus): 3.5%; Activity (Gallus gallus): 5.3%; Activity (Rattus norvegicus [1]): 20.47%; Activity (Rattus norvegicus [2]): 13.58%; Activity (Cardiac muscle cell [3]): 19.7%
38 | 45.3 | CN(C)c1ccc(CCNC(=O)NCCCc2ccccc2)cc1 | –
39 | 65.4 | O=C(NCCCc1ccccc1)NCCc1ccccc1F | Activity (Rattus norvegicus [1]): 12.52%; Activity (Rattus norvegicus [2]): 8.76%
40 | 47.6 | CN(CCCc1ccccc1)C(=O)NCCc1ccc(S(=O)(=O)N(C)C)cc1 | Activity (Rattus norvegicus [1]): 23.19%; Activity (Rattus norvegicus [2]): 15.47%
41 | 39.5 | CCN(CCc1ccc(S(=O)(=O)N(C)C)cc1)C(=O)NCCCc1ccccc1 | –
42 | 56.2 | O=C(NCCCc1ccccc1)NCCc1ccc([N+](=O)[O-])cc1 | –
43 | 38.1 | CC(C)N(CCc1ccc(S(=O)(=O)N(C)C)cc1)C(=O)NCCCc1ccccc1 | –
44 | 30.3 | CCN(CCCc1ccccc1)C(=O)N(CC)CCc1ccc(S(=O)(=O)N(C)C)cc1 | –
45 | 34.8 | COc1ccc(CCCNC(=O)NCCc2ccc(S(N)(=O)=O)cc2)cc1 | –
46 | 38.8 | COc1ccc(CNC(=O)NCCCc2ccccc2)cc1OC | –
47 | – | Cc1ccc2c(c1)C(=O)[C@]1(O)CCN(c3ccccc3)C1=N2 | Activity (Oryctolagus cuniculus): -50.7%; Activity (Gallus gallus): -35.7%
48 | 35 | COc1cccc(CCNC(=O)NCCCc2ccccc2)c1 | –
